ChEMBL document CHEMBL1126216, “Amide, urea, and carbamate analogues of the muscarinic agent [4-[[N-(3-chlorophenyl)carbamoyl]oxy]-2-butynyl]trimethylammonium chloride” (1992)

How the values were obtained:
Rattus norvegicus [1] = assay: In vivo intravenous dose required to produce a half maximal pressor response in the pithed rat.; assay type: functional
How it was run: (§1)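 Male Sprague-Dawley rats (250-300 g), anesthetized with sodium amytal (125 mg/kg ip), intubated, pithed; body temperature held at 37 °C; 30 min stabilization. Ganglionic nicotinic block with pentolinium tartrate (18.5 μmol/kg iv) 20 min before agonist. Drugs in 0.9% saline, iv, 0.1 mL/100 g. Mean arterial pressure recorded; two or three compounds per rat; five to eight rats per compound.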

Rattus norvegicus [2] = assay: In vivo intrinsic pressor activity for its ability to maximally elevate arterial pressure in pithed rat.; assay type: functional, Artery; how it was run: as §1
[3] = test system: Muscarinic acetylcholine receptor M1 (Oryctolagus cuniculus)

Structure (SMILES) | ED50 (Rattus norvegicus [1]) [µmol/kg] | IPA (Rattus norvegicus [2]) | KA [3] [µM]
CC(C#CC[N+](C)(C)C)N(C)C(=O)Cc1cccc(Cl)c1 (configuration not stated) | 1.48 | 1 | 416
C[N+](C)(C)CC#CCOC(=O)Nc1cccc(Cl)c1 | 0.45 | 1 | 
CN(CC#CC[N+](C)(C)C)C(=O)Cc1cccc(Cl)c1 | 0.92 | 1 | 20.2
C[C@@H](C#CC[N+](C)(C)C)OC(=O)Nc1ccc(Cl)cc1 | 0.008 | 0.66 | 0.18
C[C@H](C#CC[N+](C)(C)C)OC(=O)Nc1cccc(Cl)c1 | 0.18 | 1 | 0.78
CN(CC#CC[N+](C)(C)C)C(=O)Nc1cccc(Cl)c1 | 0.55 | 1 | 24.8
CC(C#CC[N+](C)(C)C)N(C)C(=O)Nc1cccc(Cl)c1 (configuration not stated) | 0.69 | 1 | 83.3
CC(C#CC[N+](C)(C)C)OC(=O)Nc1ccc(Cl)cc1 (racemic) | 0.029 | 0.75 | 0.48
CC(C#CC[N+](C)(C)C)OC(=O)Nc1cccc(Cl)c1 (racemic) | 0.09 | 0.76 | 1.46
C[C@H](C#CC[N+](C)(C)C)OC(=O)Nc1ccc(Cl)cc1 | 0.039 | 0.8 | 0.49
C[C@@H](C#CC[N+](C)(C)C)OC(=O)Nc1cccc(Cl)c1 | 0.12 | 0.7 | 2.12
